Source: ChEMBL document CHEMBL4130513, “Jozilebomines A and B, Naphthylisoquinoline Dimers from the Congolese Liana Ancistrocladus ileboensis, with Antiausterity Activities against the PANC-1 Human Pancreatic Cancer Cell Line” (J Nat Prod, 2017)
Calls of active or inactive are those of the source. The calls are words filed in the database; no cut-off is given here.

Key:
PANC-1 [1] = assay: Induction of morphological changes in human PANC1 cells assessed as cell membrane rupture at 5 uM after 24 hrs by ethidium bromide/acridine orange staining based microscopic analysis; format: functional
How it was run: (§1)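 PANC-1 cells seeded at 1 × 10^6 per well and attached 24 h. After two PBS washes, treated in NDM with vehicle or 5 μM compound for 24 h. EB/AO dye mix (100 μg mL−1 each in PBS) added for 5 min. Imaged by phase contrast and red/green fluorescence at 20× objective.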

PANC-1 [2] = assay: Inhibition of colony formation in human PANC1 cells pretreated for 24 hrs followed by compound washout measured after 10 days by crystal violet staining based assay; format: functional, cell-based
How it was run: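 PANC-1 cells plated at 500/well in DMEM and attached 24 h at 37 °C, 5% CO2. Exposed 24 h to compound (1.25 and 2.5 μM) in DMEM or to DMEM alone. Washed with PBS, then grown 10 d in fresh DMEM. Fixed with 4% formaldehyde and stained with crystal violet for 10 min. Colony area quantified; three independent experiments.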

PANC-1 [3] = assay: Antiausteritic activity against human PANC1 cells in nutrient-deprived medium measured after 24 hrs by WST8 assay; format: functional
How it was run: (§2)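 PANC-1 cells seeded at 1.5 × 10^4/well, attached 24 h in DMEM at 37 °C, 5% CO2. After two PBS washes, exposed to serially diluted samples in nutrient-rich DMEM or nutrient-deprived medium (pH 7.4) for 24 h. Then WST-8 (10% in DMEM) for 3 h, A450 read. Viability is relative to control and blank wells. PC50 is the concentration killing 50% of cells preferentially in NDM.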

PANC-1 [4] = assay: Induction of morphological changes in human PANC1 cells assessed as disintegration of cell organelles at 5 uM after 24 hrs by ethidium bromide/acridine orange staining based microscopic analysis; format: functional; how it was run: as §1
HeLa = assay: Cytotoxicity against human HeLa cells assessed as reduction in cell viability after 72 hrs by CCK8 assay; format: functional, cell-based
How it was run: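 HeLa cells (DMEM, 10% FBS) plated at 2 × 10^3/well and attached 24 h at 37 °C, 5% CO2. After a PBS wash, serially diluted samples in DMEM were added for 72 h, with paclitaxel as positive control. Cells were washed, given 10% WST-8 (CCK-8) in DMEM for 3 h, and A450 was read. Viability was taken from three-well means, corrected against blank and control.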

L6 = assay: Cytotoxicity against rat L6 cells after 72 hrs by alamar blue staining based fluorescence assay; format: cell-based
[5] = Selectivity index, ratio of IC50 for rat L6 cells to IC50 for Plasmodium falciparum NF54; format: toxicity
[6] = system: Trypanosoma brucei rhodesiense; assay: Antitrypanosomal activity against Trypanosoma brucei rhodesiense bloodstream forms after 72 hrs by alamar blue staining based fluorescence assay; format: functional, organism-based
Trypanosoma cruzi = assay: Antitrypanosomal activity against Trypanosoma cruzi trypomastigote forms infected in rat L6 cells after 96 hrs by CPRG/Nonidet substrate based photometric method; format: functional, organism-based
Leishmania donovani = assay: Antileishmanial activity against Leishmania donovani amastigote forms after 72 hrs by alamar blue staining based fluorescence assay; format: functional, organism-based
Plasmodium falciparum = assay: Antiplasmodial activity against Plasmodium falciparum NF54 assessed as reduction in [3H]hypoxanthine incorporation pretreated for 48 hrs followed by [3H]hypoxanthine addition measured after 24 hrs by liquid scintillation counting method; format: functional, organism-based
PANC-1 [7] = assay: Cytotoxicity against human PANC1 cells in DMEM measured after 24 hrs by WST8 assay; format: cell-based; conditions: panc-1, 24 h; how it was run: as §2

SMILES	Activity (PANC-1 [1])	inhibition (PANC-1 [2])	Activity (PANC-1 [3])	Activity (PANC-1 [4])	Activity (HeLa)	Ratio IC50 [5]	PC50 (PANC-1 [3]) [µM]	IC50 (Plasmodium falciparum) [µM]	further results
COc1cc(C)c(-c2ccc3c(c2O)[C@@H](C)N[C@H](C)C3)c2ccc(-c3c(C)c(-c4ccc5c(c4O)[C@@H](C)N[C@H](C)C5)c4cccc(OC)c4c3O)c(O)c12 (single isomer, unassigned; atropisomer 2) [listing 1 of 2 here]	Active	Dose-dependent effect	Dose-dependent effect	Active	Dose-dependent effect	–	–	–	–
COc1cc(C)c(-c2ccc3c(c2O)[C@@H](C)N[C@H](C)C3)c2ccc(-c3c(C)c(-c4ccc5c(c4O)[C@@H](C)N[C@H](C)C5)c4cccc(OC)c4c3O)c(O)c12 (atropisomer, axis not shown) [listing 1 of 2 here]	–	–	–	–	–	160	2.24	0.043	IC50 (L6; Rattus norvegicus, L6, 72 h): 6.85 µM; IC50 ([6]; Trypanosoma brucei, 72 h): 0.732 µM; IC50 (Trypanosoma cruzi; l6): 23.8 µM; IC50 (Leishmania donovani; Leishmania donovani, 72 h): 89.7 µM; Activity (PANC-1 [7]): Non-Toxic; IC50 (HeLa; Homo sapiens, HeLa, 72 h): 1.08 µM
COc1cc(C)c(-c2ccc3c(c2O)[C@@H](C)N[C@H](C)C3)c2ccc(-c3c(C)c(-c4ccc5c(c4O)[C@@H](C)N[C@H](C)C5)c4cccc(OC)c4c3O)c(O)c12 (single isomer, unassigned; atropisomer 2) [listing 2 of 2 here]	–	–	–	–	–	52.3	0.87	0.102	IC50 (L6; l6): 5.33 µM; IC50 [6]: 1.03 µM; IC50 (Trypanosoma cruzi; Trypanosoma cruzi, L6, 96 h): 21.9 µM; IC50 (Leishmania donovani): 55.8 µM; IC50 (HeLa; hela): 0.68 µM
COc1cc(C[C@H]2C(=O)OC[C@@H]2Cc2ccc(OC)c(OC)c2)ccc1O [ARCTIGENIN]	–	–	–	–	–	–	0.83	–	–
COc1cc(C)c(-c2ccc3c(c2O)[C@@H](C)N[C@H](C)C3)c2ccc(-c3c(C)c(-c4ccc5c(c4O)[C@@H](C)N[C@H](C)C5)c4cccc(OC)c4c3O)c(O)c12 (atropisomer, axis not shown) [listing 2 of 2 here]	Active	Dose-dependent effect	Dose-dependent effect	Active	Dose-dependent effect	–	–	–	–
